Laboratory results as given in ChEMBL document CHEMBL1130118, “A novel radioiodination reagent for protein radiopharmaceuticals with L-lysine as a plasma-stable metabolizable linkage to liberate m-iodohippuric acid after lysosomal proteolysis” (J Med Chem, 1997).
Where “and” joins values, the source holds several entries; their conditions need not be identical. Identical values can stand only once.

Columns and labels:
Format in all cases: ADME, organism-based
Settings in all cases: in vivo
[1] = Cumulative radioactivity exerted by [131 I ]L-HML-NGA in the urine at 24 hour postinjection of [131 I ]L-HML-NGA and [125 I ]HML-IT-NGA.
Method in brief: (§1)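 Mice received one i.v. co-injection of the dual-isotope NGA mixture, 9 µg of each radioiodinated protein, and were housed in metabolic cages for 24 h. Cumulative urine and feces were collected and counted. Values are % injected dose, mean (SD) of five animals, with a Student's paired t-test between the two co-administered conjugates.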

Mus musculus [2] = assay: The biodistribution time for [131 I ]L-HML-NGA radioactivity after concomitant administration of [131 I ]L-HML-NGA and [125 I ]MIH-NGA in mice. It is expressed as percent injected dose per neck.
Method in brief: (§2)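 Six-week-old male ddY mice were given one i.v. co-injection of a 131I/125I-labelled NGA pair, each diluted to 90 µg/mL protein in 0.1 M PBS pH 6.0 and mixed 1:1, giving 9 µg of each radioiodinated NGA per mouse. Groups of five were killed at 5, 15, 30 min, 1 h and 3 h. Organs were weighed and counted in a well counter. Values are % ID per organ, blood as % ID/g, mean (SD).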

Mus musculus [3] = assay: The biodistribution time for [131 I ]L-HML-NGA radioactivity after concomitant administration of [131 I ]L-HML-NGA and [125 I ]MIH-NGA in mice. It is expressed as percent injected dose per intestine.; method in brief: as §2
[4] = Cumulative radioactivity exerted by [131 I ]L-HML-NGA in the urine at 24 hour postinjection of [131 I ]L-HML-NGA and [125 I ]MIH-NGA.; method in brief: as §1
Mus musculus [5] = assay: The biodistribution time for [131 I ]L-HML-NGA radioactivity after concomitant administration of [131 I ]L-HML-NGA and [125 I ]L-HML-IT-NGA in mice. It is expressed as percent injected dose per neck.; method in brief: as §2
Mus musculus [6] = assay: The biodistribution time for [131 I ]L-HML-NGA radioactivity after concomitant administration of [[131 I ]L-HML-NGA and [125 I ]MIH-NGA in mice. It is expressed as percent injected dose per kidney.; method in brief: as §2
Mus musculus [7] = assay: The biodistribution time for [131 I ]L-HML-NGA radioactivity after concomitant administration of [[131 I ]L-HML-NGA and [125 I ]D-HML-NGA in mice. It is expressed as percent injected dose per kidney.; method in brief: as §2
[8] = Cumulative radioactivity exerted by [131 I ]L-HML-NGA in the urine at 24 hour postinjection of [131 I ]L-HML-NGA and [125 I ]MPH-NGA.; method in brief: as §1
Mus musculus [9] = assay: The biodistribution time for [131 I ]L-HML-NGA radioactivity after concomitant administration of [[131 I ]L-HML-NGA and [125 I ]L-HML-IT-NGA in mice. It is expressed as percent injected dose per kidney.; method in brief: as §2
Mus musculus [10] = assay: The biodistribution time for [131 I ]L-HML-NGA radioactivity after concomitant administration of [131 I ]L-HML-NGA and [125 I ]D-HML-NGA in mice. It is expressed as percent injected dose per intestine.; method in brief: as §2
Homo sapiens = organism: Homo sapiens; assay: The percent protein-bound radioactivity in NGAfractions following incubation of radioiodinated [131 I ]L-HML-NGA in human serum after 3 hours
Method in brief: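 Conjugates were diluted to 0.5 mg/mL in 0.1 M PBS pH 6.0, and 20 µL was added to 230 µL of freshly prepared human serum. Samples were incubated at 37 °C and taken at 1, 3, 6 or 24 h. Protein-bound fraction (Rf 0) was separated from small metabolites (Rf 0.6-0.9) by paper chromatography in methanol-water 4:1. Protein-bound radioactivity was divided by the initial radiochemical purity. Values are mean (SD).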

[11] = Cumulative radioactivity exerted by [131 I ]L-HML-NGA in the urine at 24 hour postinjection of [131 I ]L-HML-NGA and [125 I ]D-HML-NGA.; method in brief: as §1
Mus musculus [12] = assay: The biodistribution time for [131 I ]L-HML-NGA radioactivity after concomitant administration of [131 I ]L-HML-NGA and [125 I ]D-HML-NGA in mice. It is expressed as percent injected dose per stomach.; method in brief: as §2

## N[C@@H](CS)C(=O)SC1CC(=O)N(CCCC[C@H](NC(=O)CNC(=O)c2cccc([131I])c2)C(=O)O)C1=O (stereo partly drawn)
[1]
  Radioactivity: 80.07%
Mus musculus [2]
  Radioactivity: 0.07% and 0.25% and 0.12% and 0.05% and 0.03%
Mus musculus [3]
  Radioactivity: 0.78% and 3.57% and 5.41% and 6.15% and 4.54%
[4]
  Radioactivity: 87.32%
Mus musculus [5]
  Radioactivity: 0.07% and 0.25% and 0.21% and 0.03%
Mus musculus [6]
  Radioactivity: 0.84% and 4.16% and 2.19% and 0.51% and 0.16%
Mus musculus [7]
  Radioactivity: 1.07% and 4.49% and 1.55% and 0.61% and 0.27%
[8]
  Radioactivity: 84.45%
Mus musculus [9]
  Radioactivity: 0.28% and 4.91% and 4.92% and 0.96% and 0.21%
Mus musculus [10]
  Radioactivity: 1.77% and 4.88% and 7.76% and 9.83% and 8.6%
Homo sapiens
  Radioactivity: 99.07%
[11]
  Radioactivity: 80.78%
Mus musculus [12]
  Radioactivity: 0.2% and 0.5% and 0.88% and 0.78% and 0.69%
